Experimental findings from ChEMBL document CHEMBL1143402 (PLoS Med, 2006) are described below.

By AUC(0-t) is commonly meant exposure summed from dosing to a finite time, without extrapolation to infinity. The Cmax is the maximum level reached in the sampled fluid or tissue.

The nature of data set [1]: AUC (0 to t) in human at 300 mg, po. It counts as ADME, organism-based. The conditions noted are these: plasma.
In data set [2] the test system is Mycobacterium tuberculosis. The data set can be described thus: Antimycobacterial activity against Mycobacterium tuberculosis Kurono infected ICR mouse assessed as reduction in viable lung bacterial count at 5 mg/kg, po administered once daily measured after 28 days. The class given is functional. In short, it runs like this:
(§1)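 ICR mice infected via caudal vein with 8.6 × 10^4 CFU M. tuberculosis Kurono; after 28 d, stratified randomisation (n = 5/group), then oral dosing once daily for 28 d in 5% gum arabic, 2-fold dose series. Lungs homogenised in water, dilutions plated on 7H11 agar, colonies counted after 14 d at 37 °C; log10 CFU.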

Data set [3] relates to Mycobacterium tuberculosis. The data set can be described thus: Antimycobacterial activity against Mycobacterium tuberculosis Kurono infected ICR mouse assessed as reduction in viable lung bacterial count at 160 mg/kg, po administered once daily measured after 28 days. It counts as functional. In short, it runs like this: as §1
The nature of data set [4]: AUC (0 to t) in human at 850 mg, po. It counts as ADME, organism-based. The conditions noted are these: plasma.
Data set [5] in a line: Cmax in human at 850 mg, po. It counts as ADME, organism-based. The conditions noted are these: in vivo. Further details: dose 850 mg, route oral.
Data set [6] has as its system Mycobacterium tuberculosis. The data set can be described thus: Antimycobacterial activity against Mycobacterium tuberculosis Kurono infected ICR mouse assessed as reduction in viable lung bacterial count at 3.5 mg/kg, po administered once daily measured after 28 days. It counts as functional. In short, it runs like this:
as §1

The nature of data set [7]: Plasma concentration in Mycobacterium bovis BCG infected tuberculosis mouse model at 5 mg/kg, po after 1 hr. The class given is ADME, organism-based. Further details: dose 5 mg/kg, route oral. In short, it runs like this: (§2)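 The agent, dissolved or suspended in 5% gum arabic, was then given orally. At each time point, about 1 ml of blood was drawn from the abdominal post cava under ether into a heparinised syringe and centrifuged at 3,000 rpm, 5 °C. Plasma (0.1 ml) was mixed with 0.2 ml acetonitrile.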

Data set [8] in a line: Plasma concentration in Mycobacterium bovis BCG infected tuberculosis mouse model at 5 mg/kg, po after 0.5 hrs. It counts as ADME, organism-based. Further details: dose 5 mg/kg, route oral. In short, it runs like this:
as §2

A short description of data set [9]: Plasma concentration in Mycobacterium bovis BCG infected tuberculosis mouse model at 5 mg/kg, po after 8 hrs. The class given is ADME, organism-based. The arrangement: dose 5 mg/kg, route oral. In short, it runs like this: as §2
Data set [10] can be described thus: Plasma concentration in Mycobacterium bovis BCG infected tuberculosis mouse model at 5 mg/kg, po after 2 hrs. The arrangement: dose 5 mg/kg, route oral. The class given is ADME, organism-based. In short, it runs like this:
as §2

Data set [11] in a line: Plasma concentration in Mycobacterium bovis BCG infected tuberculosis mouse model at 5 mg/kg, po after 16 hrs. The class given is ADME, organism-based. Further details: dose 5 mg/kg, route oral. In short, it runs like this: as §2
Data set [12] in a line: Plasma concentration in Mycobacterium bovis BCG infected tuberculosis mouse model at 5 mg/kg, po after 4 hrs. The class given is ADME, organism-based. Further details: dose 5 mg/kg, route oral. In short, it runs like this:
as §2

A further data set deals with T1, CYP1A1/CYP1A2 (Homo sapiens, UniProt P04798).
T1 sequence (P04798 whole entry): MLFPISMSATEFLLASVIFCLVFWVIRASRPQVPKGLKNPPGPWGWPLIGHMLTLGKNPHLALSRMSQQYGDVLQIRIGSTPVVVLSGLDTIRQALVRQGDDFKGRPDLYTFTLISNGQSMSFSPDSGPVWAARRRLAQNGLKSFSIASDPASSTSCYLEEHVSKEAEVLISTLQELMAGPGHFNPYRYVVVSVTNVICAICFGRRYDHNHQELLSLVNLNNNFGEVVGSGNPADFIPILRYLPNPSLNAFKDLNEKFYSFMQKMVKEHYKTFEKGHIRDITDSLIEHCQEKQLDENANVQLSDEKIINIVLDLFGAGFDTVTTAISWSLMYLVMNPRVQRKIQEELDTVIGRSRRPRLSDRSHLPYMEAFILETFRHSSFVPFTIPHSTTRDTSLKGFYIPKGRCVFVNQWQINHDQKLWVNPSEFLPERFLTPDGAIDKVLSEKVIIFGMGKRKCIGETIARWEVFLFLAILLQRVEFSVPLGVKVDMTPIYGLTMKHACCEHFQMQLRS
The data set can be described thus: Effect on CYP1A1/CYP1A2 in human liver assessed as 7-ethoxyresorufin O-deethylation at 100 uM relative to control. The conditions noted are these: probe 7-ethoxyresorufin, read-out: Activity. It counts as ADME, tissue-based. In short, it runs like this:
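Human liver microsomes (0.1–0.5 mg protein) in 0.1 M phosphate pH 7.4 with 0.1 mM EDTA and NADPH-generating system. […] Metabolite formation by HPLC, in triplicate; mean expressed as % of control.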

Data set [13] deals with Liver microsomes. As to the kind of experiment: Stability in rat liver microsomes. The class given is ADME, Microsome. In short, it runs like this:
(§3)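 Liver microsomes (1 mg/ml protein) incubated with 100 µM drug, 2.5 mM NADPH and 2.5 mM NADH in 100 mM phosphate pH 7.4 with 1% DMSO. Run in duplicate, 2 h at 37 °C with shaking. Extracted with acetonitrile/ethyl acetate; analysed by HPLC and LC-ESI-MS/MS.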
A general note: Liver microsomes are vesicles of endoplasmic reticulum, rich in cytochrome P450 enzymes.

For data set [14], the system named is Salmonella typhimurium. As to the kind of experiment: Toxic mutagenic effect in Salmonella Typhimurium TA1535 in presence of rat liver microsomes after 48 hrs by bacterial reverse mutation test. It counts as toxicity, organism-based. The conditions noted are these: salmonella enterica subsp. enterica serovar typhimurium.
The nature of data set [15]: Stability in rabbit liver microsomes. It counts as ADME, Oryctolagus cuniculus, Microsome. In short, it runs like this:
as §3

In data set [16] the test system is Mycobacterium tuberculosis. As to the kind of experiment: Antimycobacterial activity against Mycobacterium tuberculosis H37Rv in human THP1 cells after 4 hrs. The conditions noted are these: THP-1. The class given is functional, organism-based. In short, it runs like this:
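PMA-differentiated human THP-1 macrophages infected 4 h with H37Rv, washed, then 20 µg/ml SM for 20 h to kill extracellular bacilli. Compound pulse for 4 h, washout, further 68-h culture. Lysis in 0.1% SDS, plating on 7H11 agar, colonies counted after 16 d at 37 °C; n = 3.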

Data set [17] can be described thus: Stability in monkey liver microsomes. The class given is ADME, Macaca mulatta, Microsome. The conditions noted are these: rhesus monkey. In short, it runs like this: as §3
Data set [18] has as its system Liver microsomes. The data set can be described thus: Stability in human liver microsomes. It counts as ADME, Microsome. In short, it runs like this:
as §3

The test system of data set [19] is Salmonella typhimurium. As to the kind of experiment: Toxic mutagenic effect in Salmonella Typhimurium TA100 in presence of rat liver microsomes after 48 hrs by bacterial reverse mutation test. The conditions noted are these: salmonella enterica subsp. enterica serovar typhimurium. It counts as toxicity, organism-based.
The test system of data set [20] is Salmonella typhimurium. The data set can be described thus: Toxic mutagenic effect in Salmonella Typhimurium TA1537 in presence of rat liver microsomes after 48 hrs by bacterial reverse mutation test. The conditions noted are these: salmonella enterica subsp. enterica serovar typhimurium. The class given is toxicity, organism-based.
The test system of data set [21] is Mycobacterium tuberculosis. The data set can be described thus: Antimycobacterial activity against Mycobacterium tuberculosis Kurono infected po dosed immunocompromized BALB/c mouse assessed as reduction in viable lung bacterial count administered once daily. It counts as functional, organism-based. In short, it runs like this: (§4)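 From day 1, randomised by body weight (n = 5/group) and dosed orally once daily for 10 d, 10 to 0.313 mg/kg in 2-fold steps, in 5% gum arabic. Lung homogenates plated on 7H11 agar, colonies counted after 14 d; log10 CFU.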

Data set [22] in a line: Stability in mouse liver microsomes. The class given is ADME, Microsome. In short, it runs like this: as §3
Data set [23] concerns Salmonella typhimurium. As to the kind of experiment: Toxic mutagenic effect in Salmonella Typhimurium TA98 in presence of rat liver microsomes after 48 hrs by bacterial reverse mutation test. The class given is toxicity, organism-based. The conditions noted are these: salmonella enterica subsp. enterica serovar typhimurium.
A short description of data set [24]: Stability in dog liver microsomes. It counts as ADME, Canis lupus familiaris, Microsome. In short, it runs like this:
as §3

The subject of data set [25] is Mycobacterium tuberculosis. As to the kind of experiment: Antimycobacterial activity against Mycobacterium tuberculosis Kurono infected po dosed BALB/c mouse assessed as reduction in viable lung bacterial count administered once daily. It counts as functional, organism-based. In short, it runs like this:
as §4

The test system of data set [26] is Mycobacterium tuberculosis. As to the kind of experiment: Antimycobacterial activity against Mycobacterium tuberculosis Kurono infected ICR mouse assessed as reduction in viable lung bacterial count at 40 mg/kg, po administered once daily measured after 28 days. It counts as functional. In short, it runs like this: as §1
The target in another data set is T2, CYP2A6 (Homo sapiens, UniProt P11509).
T2 sequence (P11509 whole entry): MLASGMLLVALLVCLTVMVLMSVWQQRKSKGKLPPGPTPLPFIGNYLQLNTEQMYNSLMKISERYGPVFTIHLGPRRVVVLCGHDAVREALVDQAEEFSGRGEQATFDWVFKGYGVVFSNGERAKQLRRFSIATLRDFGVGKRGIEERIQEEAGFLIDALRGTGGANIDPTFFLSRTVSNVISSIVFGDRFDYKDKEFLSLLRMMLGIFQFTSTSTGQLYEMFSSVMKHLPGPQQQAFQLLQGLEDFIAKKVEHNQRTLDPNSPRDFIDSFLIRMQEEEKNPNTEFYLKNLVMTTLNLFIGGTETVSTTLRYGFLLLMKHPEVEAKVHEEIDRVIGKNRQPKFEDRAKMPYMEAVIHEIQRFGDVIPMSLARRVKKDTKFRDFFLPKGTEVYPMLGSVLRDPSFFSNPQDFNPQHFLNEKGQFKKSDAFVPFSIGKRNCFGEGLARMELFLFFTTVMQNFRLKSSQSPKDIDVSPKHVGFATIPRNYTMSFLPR
The data set can be described thus: Effect on CYP2A6 in human liver assessed as coumarin 7-hydroxylation at 100 uM relative to control. The class given is ADME, tissue-based. The conditions noted are these: probe coumarin, read-out: Activity.

The next data set deals with CYP2E1 (Homo sapiens, UniProt P05181). The data set can be described thus: Effect on CYP2E1 in human liver assessed as chlorzoxazone 6-hydroxylation at 100 uM relative to control. The conditions noted are these: probe chlorzoxazone, read-out: Activity. It counts as ADME, tissue-based.
Sequence of CYP2E1 (P05181 whole entry): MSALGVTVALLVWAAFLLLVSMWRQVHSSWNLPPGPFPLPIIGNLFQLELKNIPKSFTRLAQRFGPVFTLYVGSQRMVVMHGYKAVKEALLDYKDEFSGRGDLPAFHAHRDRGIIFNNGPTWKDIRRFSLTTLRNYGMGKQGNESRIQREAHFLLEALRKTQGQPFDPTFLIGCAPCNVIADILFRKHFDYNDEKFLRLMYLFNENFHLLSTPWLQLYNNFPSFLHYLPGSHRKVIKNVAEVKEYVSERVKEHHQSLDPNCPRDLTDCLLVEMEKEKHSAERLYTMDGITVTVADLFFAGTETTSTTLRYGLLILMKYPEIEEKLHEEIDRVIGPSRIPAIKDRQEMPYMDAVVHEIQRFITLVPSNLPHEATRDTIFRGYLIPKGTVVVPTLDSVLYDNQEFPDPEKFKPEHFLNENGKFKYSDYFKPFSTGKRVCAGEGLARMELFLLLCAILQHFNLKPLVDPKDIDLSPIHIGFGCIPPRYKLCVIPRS

Regarding `NNC(=O)c1ccncc1` [ISONIAZID], the exposure AUC(0-t) in data set [1] is 22900 ng·h/mL. In addition, the Activity in data set [2] is 95%.

Consider `CC[C@@H](CO)NCCN[C@@H](CC)CO` [ETHAMBUTOL], for which, in [3], the Activity was 95%. The compound also gave an AUC(0-t) in data set [4] of 13000 ng·h/mL. In addition, the peak level in data set [5] (Cmax) was 3700 ng/mL.

Consider `CO[C@H]1/C=C/O[C@@]2(C)Oc3c(C)c(O)c4c(O)c(c(/C=N/N5CCN(C)CC5)c(O)c4c3C2=O)NC(=O)/C(C)=C\C=C\[C@H](C)[C@H](O)[C@@H](C)[C@@H](O)[C@@H](C)[C@H](OC(C)=O)[C@@H]1C` [RIFAMPIN], for which, in [6], the Activity was 95%. This compound also returned a concentration at 1 h in data set [7] of 4490 ng/mL. Besides, in [8], the concentration at 0.5 h stood at 3330 ng/mL. In [9], this compound yielded a concentration at 8 h of 3180 ng/mL. In data set [10], this compound gave a concentration at 2 h of 4520 ng/mL. In [11], this compound had a concentration at 16 h of 660 ng/mL. The concentration at 4 h in [12] amounted to 3820 ng/mL.

Take `O=c1cc(-c2ccccc2)oc2c1ccc1ccccc12` [ALPHA-NAPHTHOFLAVONE]: on CYP1A1/CYP1A2, the activity at 100 µM was 3.8%.

With `C[C@]1(COc2ccc(N3CCC(Oc4ccc(OC(F)(F)F)cc4)CC3)cc2)Cn2cc([N+](=O)[O-])nc2O1`, the Activity result in the data set on Liver microsomes [13] is “Stable”; in the data set on Salmonella typhimurium [14], “Non-toxic”; in data set [15], “Stable”; in data set [16], “Dose-dependent effect”; in [17], “Stable”; in the data set on Liver microsomes [18] it was “Stable”. In addition, the Activity result in the data set with Salmonella typhimurium [19] is “Non-toxic”; in the data set with Salmonella typhimurium [20] it was “Non-toxic”; in data set [21], “Dose-dependent effect”; in [22], “Stable”; with Salmonella typhimurium [23], “Non-toxic”; in [24], “Stable”. Further, the Activity entry in data set [25] was “Dose-dependent effect”.

Regarding `NC(=O)c1cnccn1` [PYRAZINAMIDE], in data set [3], the Activity came to 95%.

In the case of `CN[C@@H]1[C@H](O[C@H]2[C@H](O[C@H]3[C@H](O)[C@@H](O)[C@H](N=C(N)N)[C@@H](O)[C@@H]3N=C(N)N)O[C@@H](C)[C@]2(O)C=O)O[C@@H](CO)[C@H](O)[C@H]1O` [STREPTOMYCIN], in [26], the Activity is recorded as 95%.

`CCN(CC)C(=S)S` [DITIOCARB]: the activity at 100 µM at CYP2A6 worked out at 38.2%; on CYP2E1, 55%.
